Results reported in ChEMBL document CHEMBL1145081, “Effects of the substitution of Phe4 in the opioid peptide [D-Ala8]dynorphin A-(1-11)NH2” (J Med Chem, 2003).

Key:
[1] = biological target: T1, Kappa-type opioid receptor (Rattus norvegicus, UniProt P34975); experiment: Inhibition of Forskolin-Stimulated Adenylyl Cyclase in CHO cells expressing Opioid receptor kappa 1; assay type: functional, cell-based
Summary of the method: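 CHO cells stably expressing cloned rat κ-opioid receptors. Cultures incubated 40 min at 37° with 50 μM forskolin and varying peptide concentrations. Present: 50 μM RO20-1724 (phosphodiesterase inhibitor), plus 10 μM bestatin, 30 μM captopril and 50 μM L-leucyl-L-leucine. [3H]cyclic AMP counted, with [14C]cyclic AMP added for recovery correction. Mean ± SEM, generally n ≥ 3, some n = 2.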

Mu-type opioid receptor = Mu-type opioid receptor (Rattus norvegicus, UniProt P33535); experiment: Binding affinity towards rat Opioid receptor mu 1 expressed in CHO cells of chinese hamster ovary was determined using [3H]DAMGO; assay type: cell-based
Sequence of Mu-type opioid receptor (P33535 whole entry): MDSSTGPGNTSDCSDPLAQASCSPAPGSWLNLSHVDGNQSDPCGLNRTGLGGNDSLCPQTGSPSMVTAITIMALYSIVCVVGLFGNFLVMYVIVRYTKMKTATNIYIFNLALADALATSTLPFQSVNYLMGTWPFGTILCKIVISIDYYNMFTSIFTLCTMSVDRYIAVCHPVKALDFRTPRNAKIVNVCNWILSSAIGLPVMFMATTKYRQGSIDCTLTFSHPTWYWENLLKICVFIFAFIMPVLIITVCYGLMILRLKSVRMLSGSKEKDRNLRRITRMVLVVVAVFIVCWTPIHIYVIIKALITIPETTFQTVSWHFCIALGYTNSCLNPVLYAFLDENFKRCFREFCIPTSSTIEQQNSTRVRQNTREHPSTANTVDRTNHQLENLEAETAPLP
Summary of the method: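 [3H]DAMGO displacement on cloned rat μ-opioid receptors stably expressed in CHO cells. Nonspecific binding defined with 10 μM unlabeled DAMGO. Peptidase inhibitors (10 μM bestatin, 30 μM captopril, 50 μM L-leucyl-L-leucine) and 3 mM Mg2+ included. Mean ± SEM, at least three separate assays.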

[2] = biological target: T2, Delta-type opioid receptor (Mus musculus, UniProt P32300); experiment: Binding affinity towards mouse Opioid receptor delta 1 expressed in CHO cells of chinese hamster ovary was determined using [3H]-[…] as radioligand; assay type: cell-based
T2 sequence (P32300 whole entry): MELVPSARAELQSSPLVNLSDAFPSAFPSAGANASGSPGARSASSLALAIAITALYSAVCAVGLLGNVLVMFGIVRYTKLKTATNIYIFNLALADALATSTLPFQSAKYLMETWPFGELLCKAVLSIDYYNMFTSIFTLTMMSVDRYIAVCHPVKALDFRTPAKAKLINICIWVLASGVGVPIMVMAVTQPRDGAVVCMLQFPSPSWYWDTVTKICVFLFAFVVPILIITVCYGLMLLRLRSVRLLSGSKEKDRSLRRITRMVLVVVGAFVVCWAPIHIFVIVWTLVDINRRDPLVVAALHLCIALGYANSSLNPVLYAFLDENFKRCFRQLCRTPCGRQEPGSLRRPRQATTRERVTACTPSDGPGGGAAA
Summary of the method: (§1)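 Competition binding against [3H]DPDPE on cloned mouse δ-opioid receptors stably expressed in CHO cells. Nonspecific binding defined with 10 μM unlabeled DPDPE. Peptidase inhibitors present (10 μM bestatin, 30 μM captopril, 50 μM L-leucyl-L-leucine) plus 3 mM Mg2+. Mean ± SEM from at least three separate assays.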

[3] = biological target: T1, Kappa-type opioid receptor; experiment: Binding affinity towards rat Opioid receptor kappa 1 expressed in CHO cells of chinese hamster ovary was determined using [3H]diprenorphine as radioligand; assay type: cell-based
Summary of the method: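 Cloned rat κ-opioid receptors stably expressed in CHO cells; affinity from competitive inhibition of [3H]diprenorphine binding. Nonspecific binding defined with 10 μM unlabeled Dyn A-(1-13)NH2. Assay buffer held 10 μM bestatin, 30 μM captopril, 50 μM L-leucyl-L-leucine and 3 mM Mg2+. Mean ± SEM, at least three separate assays.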

[4] = biological target: Kappa-type opioid receptor (Rattus norvegicus) (UniProt P34975); experiment: Inhibition of Forskolin-Stimulated Adenylyl Cyclase in CHO cells expressing Opioid receptor kappa 1 at 10 uM relative to 100 nM Dyn A-(1-13)NH(2); assay type: functional, cell-based
Sequence of Kappa-type opioid receptor (Rattus norvegicus) (P34975 whole entry): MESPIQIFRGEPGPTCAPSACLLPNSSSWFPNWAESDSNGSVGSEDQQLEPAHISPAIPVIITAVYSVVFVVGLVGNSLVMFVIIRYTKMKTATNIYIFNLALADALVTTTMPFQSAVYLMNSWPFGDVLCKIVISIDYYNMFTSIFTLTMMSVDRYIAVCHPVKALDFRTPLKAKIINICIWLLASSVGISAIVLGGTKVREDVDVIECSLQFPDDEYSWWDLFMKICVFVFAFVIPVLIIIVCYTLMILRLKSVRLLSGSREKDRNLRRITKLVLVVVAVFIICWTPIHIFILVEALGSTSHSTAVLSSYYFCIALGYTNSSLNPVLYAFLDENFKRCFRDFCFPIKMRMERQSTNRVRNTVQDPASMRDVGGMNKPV
Summary of the method: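 Same κ-CHO forskolin (50 μM, 40 min, 37°) cyclic AMP assay, with phosphodiesterase and peptidase inhibitors. Maximal percent inhibition by peptide at 10 μM, expressed relative to the inhibition given by 100 nM Dyn A-(1-13)NH2. Cyclic AMP counts corrected for recovery using a [14C]cyclic AMP tracer.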

[5] = biological target: T3, Opioid receptors; mu/kappa/delta (Homo sapiens) (UniProt P41145+P41143+P35372); experiment: Selectivity for kappa/Mu/Delta receptors was determined; 1/44/765; assay type: protein assay
T3 sequence (P35372 whole entry, looked up): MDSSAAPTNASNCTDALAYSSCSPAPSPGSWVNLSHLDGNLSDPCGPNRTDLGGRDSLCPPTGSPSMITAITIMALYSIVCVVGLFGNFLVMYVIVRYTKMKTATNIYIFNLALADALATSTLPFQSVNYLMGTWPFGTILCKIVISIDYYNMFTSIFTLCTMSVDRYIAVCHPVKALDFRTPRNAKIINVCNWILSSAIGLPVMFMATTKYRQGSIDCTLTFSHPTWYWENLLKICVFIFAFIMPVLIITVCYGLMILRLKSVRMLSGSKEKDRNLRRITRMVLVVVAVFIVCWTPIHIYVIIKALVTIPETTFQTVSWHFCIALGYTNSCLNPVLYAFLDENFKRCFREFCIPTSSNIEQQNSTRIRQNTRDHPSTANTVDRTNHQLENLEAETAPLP
T3 sequence (P41143 whole entry, looked up): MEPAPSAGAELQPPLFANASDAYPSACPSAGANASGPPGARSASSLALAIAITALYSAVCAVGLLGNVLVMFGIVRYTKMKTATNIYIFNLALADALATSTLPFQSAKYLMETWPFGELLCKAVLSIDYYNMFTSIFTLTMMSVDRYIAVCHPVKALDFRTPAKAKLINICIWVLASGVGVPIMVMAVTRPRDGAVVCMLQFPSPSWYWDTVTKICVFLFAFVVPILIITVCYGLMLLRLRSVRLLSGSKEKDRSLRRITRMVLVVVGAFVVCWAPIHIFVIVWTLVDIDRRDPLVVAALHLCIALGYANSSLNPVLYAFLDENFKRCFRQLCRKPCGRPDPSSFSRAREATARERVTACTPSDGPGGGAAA
T3 sequence (P41145 whole entry, looked up): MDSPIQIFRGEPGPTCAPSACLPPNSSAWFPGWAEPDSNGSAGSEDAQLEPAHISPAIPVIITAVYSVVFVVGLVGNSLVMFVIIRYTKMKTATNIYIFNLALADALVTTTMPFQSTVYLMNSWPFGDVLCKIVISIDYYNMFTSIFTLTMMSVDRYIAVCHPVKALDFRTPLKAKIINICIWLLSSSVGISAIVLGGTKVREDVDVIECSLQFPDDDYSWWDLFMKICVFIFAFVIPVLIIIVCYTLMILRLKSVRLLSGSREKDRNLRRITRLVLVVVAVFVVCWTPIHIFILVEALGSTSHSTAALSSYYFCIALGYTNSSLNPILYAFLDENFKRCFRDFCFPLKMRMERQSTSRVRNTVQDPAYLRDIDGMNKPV

[6] = biological target: T3, Opioid receptors; mu/kappa/delta (Homo sapiens); experiment: Selectivity for kappa/Mu/Delta receptors was determined; 1/14/>377; assay type: protein assay
[7] = biological target: T3, Opioid receptors; mu/kappa/delta (Homo sapiens); experiment: Selectivity for kappa/Mu/Delta receptors was determined 1/1.7/90; assay type: protein assay
[8] = biological target: T2, Delta-type opioid receptor; experiment: Binding affinity towards mouse Opioid receptor delta 1 expressed in CHO cells of chinese hamster ovary was determined using [3H][…] as radioligand; assay type: cell-based; summary of the method: as §1

T1 sequence (P34975 whole entry): as the sequence (P34975 whole entry) above

Structure (SMILES): CC(C)C[C@H](NC(=O)[C@]1(NC(=O)CNC(=O)CNC(=O)[C@@H](N)Cc2ccc(O)cc2)CCc2ccccc2C1)C(=O)N[C@@H](CCCNC(=N)N)C(=O)N[C@@H](CCCNC(=N)N)C(=O)N[C@H](C)C(=O)N[C@@H](CCCNC(=N)N)C(=O)N1CCC[C@H]1C(=O)N[C@@H](CCCCN)C(N)=O
- EC50 [1]: 0.573 µM
- Ki (Mu-type opioid receptor): 0.0883 µM
- Ki [2]: > 10 µM
- Ki [3]: 0.00954 µM

Structure (SMILES): CC(C)C[C@H](NC(=O)[C@@]1(NC(=O)CNC(=O)CNC(=O)[C@@H](N)Cc2ccc(O)cc2)CCc2ccccc2C1)C(=O)N[C@@H](CCCN=C(N)N)C(=O)N[C@@H](CCCN=C(N)N)C(=O)N[C@H](C)C(=O)N[C@@H](CCCN=C(N)N)C(=O)N1CCC[C@H]1C(=O)N[C@@H](CCCCN)C(N)=O
- EC50 [1]: 0.0724 µM
- Ki (Mu-type opioid receptor): 0.0329 µM
- Ki [2]: > 10 µM
- Max response [4]: 96%
- Ki [3]: 0.00089 µM

Structure (SMILES): CC(C)C[C@H](NC(=O)[C@@H]1Cc2ccccc2CN1C(=O)CNC(=O)CNC(=O)[C@@H](N)Cc1ccc(O)cc1)C(=O)N[C@@H](CCCNC(=N)N)C(=O)N[C@@H](CCCNC(=N)N)C(=O)N[C@H](C)C(=O)N[C@@H](CCCNC(=N)N)C(=O)N1CCC[C@H]1C(=O)N[C@@H](CCCCN)C(N)=O
- EC50 [1]: 0.0294 µM
- Ki (Mu-type opioid receptor): 0.206 µM
- Ki [2]: 3.59 µM
- Ki [3]: 0.00469 µM

Structure (SMILES): CC(C)C[C@H](NC(=O)[C@@H]1Cc2ccccc2CN1C(=O)CNC(=O)CNC(=O)[C@@H](N)Cc1ccc(O)cc1)C(=O)N[C@@H](CCCN=C(N)N)C(=O)N[C@@H](CCCN=C(N)N)C(=O)N[C@H](C)C(=O)N[C@@H](CCCN=C(N)N)C(=O)N1CCC[C@H]1C(=O)N[C@@H](CCCCN)C(N)=O
- Ki ratio [5]: kappa/mu/delta
- Max response [4]: 91%

Structure (SMILES): CC(C)C[C@H](NC(=O)C1(NC(=O)CNC(=O)CNC(=O)[C@@H](N)Cc2ccc(O)cc2)Cc2ccccc2C1)C(=O)N[C@@H](CCCN=C(N)N)C(=O)N[C@@H](CCCN=C(N)N)C(=O)N[C@H](C)C(=O)N[C@@H](CCCN=C(N)N)C(=O)N1CCC[C@H]1C(=O)N[C@@H](CCCCN)C(N)=O
- Ki (Mu-type opioid receptor): 0.364 µM
- Ki [2]: > 10 µM
- Ki ratio [6]: kappa/mu/delta
- Max response [4]: 39%
- Ki [3]: 0.0265 µM

Structure (SMILES): CC(C)C[C@H](NC(=O)[C@H](CCc1ccccc1)NC(=O)CNC(=O)CNC(=O)[C@@H](N)Cc1ccc(O)cc1)C(=O)N[C@@H](CCCN=C(N)N)C(=O)N[C@@H](CCCN=C(N)N)C(=O)N[C@H](C)C(=O)N[C@@H](CCCN=C(N)N)C(=O)N1CCC[C@H]1C(=O)N[C@@H](CCCCN)C(N)=O
- EC50 [1]: 0.0469 µM
- Ki (Mu-type opioid receptor): 0.047 µM
- Ki [2]: 5.57 µM
- Max response [4]: 100%
- Ki [3]: 0.00173 µM

Structure (SMILES): CC(C)C[C@H](NC(=O)[C@@H](Cc1ccccc1)N(C)C(=O)CNC(=O)CNC(=O)[C@@H](N)Cc1ccc(O)cc1)C(=O)N[C@@H](CCCN=C(N)N)C(=O)N[C@@H](CCCN=C(N)N)C(=O)N[C@H](C)C(=O)N[C@@H](CCCN=C(N)N)C(=O)N1CCC[C@H]1C(=O)N[C@@H](CCCCN)C(N)=O
- Ki ratio [7]: kappa/mu/delta
- Max response [4]: 99%

Structure (SMILES): CC(C)C[C@H](NC(=O)[C@]1(NC(=O)CNC(=O)CNC(=O)[C@@H](N)Cc2ccc(O)cc2)CCc2ccccc2C1)C(=O)N[C@@H](CCCN=C(N)N)C(=O)N[C@@H](CCCN=C(N)N)C(=O)N[C@H](C)C(=O)N[C@@H](CCCN=C(N)N)C(=O)N1CCC[C@H]1C(=O)N[C@@H](CCCCN)C(N)=O
- Max response [4]: 74%

Structure (SMILES): CC(C)C[C@H](NC(=O)[C@H](Cc1ccccc1)NC(=O)CNC(=O)CNC(=O)[C@@H](N)Cc1ccc(O)cc1)C(=O)N[C@@H](CCCN=C(N)N)C(=O)N[C@@H](CCCN=C(N)N)C(=O)N[C@H](C)C(=O)N[C@@H](CCCN=C(N)N)C(=O)N1CCC[C@H]1C(=O)N[C@@H](CCCCN)C(N)=O
- EC50 [1]: 0.515 µM
- Ki (Mu-type opioid receptor): 0.123 µM
- Max response [4]: 73%
- Ki [3]: 0.00891 µM
- Ki [8]: > 10 µM

Structure (SMILES): CC(C)C[C@H](NC(=O)[C@@H](Cc1ccccc1)NC(=O)CNC(=O)CNC(=O)[C@@H](N)Cc1ccc(O)cc1)C(=O)N[C@@H](CCCN=C(N)N)C(=O)N[C@@H](CCCN=C(N)N)C(=O)N[C@H](C)C(=O)N[C@@H](CCCN=C(N)N)C(=O)N1CCC[C@H]1C(=O)N[C@@H](CCCCN)C(N)=O
- EC50 ([1]; cho): 0.00124 µM
- Ki (Mu-type opioid receptor; cho): 0.0042 µM
- Ki ([2]; cho): 0.00657 µM
- Max response [4]: 100%
- Ki ([3]; cho): 0.00011 µM

Structure (SMILES): CC(C)C[C@H](NC(=O)[C@@](C)(Cc1ccccc1)NC(=O)CNC(=O)CNC(=O)[C@@H](N)Cc1ccc(O)cc1)C(=O)N[C@@H](CCCN=C(N)N)C(=O)N[C@@H](CCCN=C(N)N)C(=O)N[C@H](C)C(=O)N[C@@H](CCCN=C(N)N)C(=O)N1CCC[C@H]1C(=O)N[C@@H](CCCCN)C(N)=O
- EC50 ([1]; cho): 0.0365 µM
- Ki (Mu-type opioid receptor; cho): 0.00324 µM
- Ki ([2]; cho): 0.157 µM
- Max response [4]: 100%
- Ki ([3]; cho): 0.0032 µM

Structure (SMILES): CC(C)C[C@H](NC(=O)[C@@H](CCc1ccccc1)NC(=O)CNC(=O)CNC(=O)[C@@H](N)Cc1ccc(O)cc1)C(=O)N[C@@H](CCCN=C(N)N)C(=O)N[C@@H](CCCN=C(N)N)C(=O)N[C@H](C)C(=O)N[C@@H](CCCN=C(N)N)C(=O)N1CCC[C@H]1C(=O)N[C@@H](CCCCN)C(N)=O
- EC50 ([1]; cho): 0.0052 µM
- Ki (Mu-type opioid receptor; cho): 0.0137 µM
- Ki ([2]; cho): 0.19 µM
- Max response [4]: 95%
- Ki [3]: 0.00066 µM

Structure (SMILES): CC(C)C[C@H](NC(=O)[C@H](Cc1ccccc1)N(C)C(=O)CNC(=O)CNC(=O)[C@@H](N)Cc1ccc(O)cc1)C(=O)N[C@@H](CCCN=C(N)N)C(=O)N[C@@H](CCCN=C(N)N)C(=O)N[C@H](C)C(=O)N[C@@H](CCCN=C(N)N)C(=O)N1CCC[C@H]1C(=O)N[C@@H](CCCCN)C(N)=O
- EC50 ([1]; cho): 0.00356 µM
- Ki (Mu-type opioid receptor; cho): 0.00103 µM
- Ki ([2]; cho): 0.0561 µM
- Ki ([3]; cho): 0.00062 µM
